The source made the active and inactive calls. No cut-off for these calls is given here.
Columns and labels:
[1] = molecular target: P2Y purinoceptor 1 (Homo sapiens, UniProt P47900); assay: Agonist activity at human recombinant P2Y1 receptor expressed in human 1321 cells at 100 uM by calcium mobilization assay; assay type: functional, cell-based
How it was run: (§1)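 1321N1 human astrocytoma cells expressing the recombinant receptor were loaded with Fluo-3 AM (2.5 µM final) for 60 min at 25 °C. Assay buffer: KCl 10, NaCl 118, CaCl2 2.5, MgCl2 1, HEPES 20, glucose 10 mM, pH 7.4. Cells were washed and then stimulated with compound. Intracellular calcium was read as the change in fluorescence (FLIPR). Values are EC50 in µM. SR means 5–20% of maximal response at the top concentration, usually 100 µM. NR means no response.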

[2] = molecular target: T1, P2Y purinoceptor 2 (Homo sapiens, UniProt P41231); assay: Agonist activity at P2Y2 receptor expressed in human 1321 cells at 100 uM by calcium mobilization assay; assay type: functional, cell-based; how it was run: as §1
[3] = molecular target: T1, P2Y purinoceptor 2; assay: Agonist activity at P2Y2 receptor expressed in human 1321 cells by calcium mobilization assay; assay type: functional, cell-based
[4] = molecular target: P2Y purinoceptor 12 (Homo sapiens) (UniProt Q9H244); assay: Antagonist activity at P2Y12 receptor assessed as inhibition of ADP-induced human platelet aggregation by washed platelet assay at 100 uM; assay type: functional
How it was run: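 Blood from healthy volunteers was anticoagulated with ACD and spun at 180g for 15 min to give PRP. Platelets were washed three times in HEPES-buffered saline, pH 7.4, with 0.2% BSA and 5 µM PGI2, then resuspended with 0.25 U/mL apyrase. The suspension held 1 mg/mL fibrinogen at 37 °C, stirred at 1000 rpm. Compound (usually 1 nM–100 µM) was added for 2 min, then ADP at EC90 (usually 1–10 µM). Optical aggregation was recorded for 8 min. IC50 came from a four-parameter logistic fit.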

[5] = molecular target: P2Y purinoceptor 6 (Homo sapiens, UniProt Q15077); assay: Agonist activity at P2Y6 receptor expressed in human 1321 cells at 100 uM by calcium mobilization assay; assay type: functional, cell-based; how it was run: as §1
P2Y purinoceptor 6, sequence (Q15077 whole entry): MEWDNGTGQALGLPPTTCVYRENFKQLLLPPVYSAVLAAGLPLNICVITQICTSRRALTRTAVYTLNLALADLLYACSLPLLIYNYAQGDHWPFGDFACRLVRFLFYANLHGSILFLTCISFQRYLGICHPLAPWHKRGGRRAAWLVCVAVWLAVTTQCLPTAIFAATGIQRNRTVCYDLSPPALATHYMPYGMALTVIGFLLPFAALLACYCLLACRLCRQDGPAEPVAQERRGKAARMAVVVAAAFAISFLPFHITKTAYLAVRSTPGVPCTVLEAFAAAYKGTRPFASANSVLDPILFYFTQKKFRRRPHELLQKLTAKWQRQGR

P2Y purinoceptor 12 (Homo sapiens), sequence (Q9H244 whole entry): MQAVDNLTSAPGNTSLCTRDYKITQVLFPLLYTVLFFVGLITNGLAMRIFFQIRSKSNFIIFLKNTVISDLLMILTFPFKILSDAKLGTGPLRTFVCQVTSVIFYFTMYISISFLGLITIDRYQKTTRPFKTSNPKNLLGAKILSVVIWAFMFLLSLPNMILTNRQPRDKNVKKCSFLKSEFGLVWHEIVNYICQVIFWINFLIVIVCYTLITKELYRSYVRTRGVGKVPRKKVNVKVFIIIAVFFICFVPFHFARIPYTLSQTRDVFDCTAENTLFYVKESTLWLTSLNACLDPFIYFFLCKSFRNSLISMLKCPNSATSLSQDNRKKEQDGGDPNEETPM
P2Y purinoceptor 1, sequence (P47900 whole entry): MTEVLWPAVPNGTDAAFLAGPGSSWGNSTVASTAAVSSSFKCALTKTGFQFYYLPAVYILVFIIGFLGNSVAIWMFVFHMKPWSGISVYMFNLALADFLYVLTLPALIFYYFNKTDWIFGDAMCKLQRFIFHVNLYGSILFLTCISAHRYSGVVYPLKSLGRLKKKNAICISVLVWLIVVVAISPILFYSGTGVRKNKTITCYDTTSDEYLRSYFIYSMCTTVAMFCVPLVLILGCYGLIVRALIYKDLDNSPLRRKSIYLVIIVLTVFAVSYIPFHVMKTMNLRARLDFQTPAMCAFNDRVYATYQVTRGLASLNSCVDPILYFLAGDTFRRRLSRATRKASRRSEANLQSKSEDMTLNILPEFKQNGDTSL
T1 sequence (P41231 whole entry): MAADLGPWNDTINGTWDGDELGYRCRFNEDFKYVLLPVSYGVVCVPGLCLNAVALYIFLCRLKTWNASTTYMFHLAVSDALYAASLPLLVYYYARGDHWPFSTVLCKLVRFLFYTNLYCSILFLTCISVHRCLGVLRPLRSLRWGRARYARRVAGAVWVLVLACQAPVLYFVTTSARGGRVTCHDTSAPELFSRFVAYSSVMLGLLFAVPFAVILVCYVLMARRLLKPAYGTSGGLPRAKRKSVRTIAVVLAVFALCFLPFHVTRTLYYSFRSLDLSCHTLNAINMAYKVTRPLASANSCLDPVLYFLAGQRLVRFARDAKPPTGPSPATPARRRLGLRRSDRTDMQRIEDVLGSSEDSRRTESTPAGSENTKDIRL

Row | Structure (SMILES) | Activity [1] | Activity [2] | EC50 [3] | inhibition [4] | Activity [5] | Activity [4]
1 | O=C(Nc1ccc(F)cc1)Nc1ccn([C@@H]2O[C@H](COP(=O)(O)OP(=O)(O)OP(=O)(O)OP(=O)(O)OC[C@@H]3O[C@H](n4ccc(=O)[nH]c4=O)[C@@H](O)[C@H]3O)[C@H]3O[C@@H](Cc4ccccc4)O[C@H]32)c(=O)n1 | inactive | > 5% | – | – | – | –
2 | Nc1ccn([C@@H]2O[C@H](COP(=O)(O)OP(=O)(O)OP(=O)(O)OP(=O)(O)OC[C@@H]3O[C@H](n4ccc(=O)[nH]c4=O)[C@@H](O)[C@H]3O)[C@H]3OC(Cc4ccccc4)O[C@H]32)c(=O)n1 (some centres undefined) | inactive | – | 0.545 µM | 46% | inactive | –
3 | O=C(Nc1ccc(F)cc1)Nc1ccn([C@@H]2O[C@H](COP(=O)(O)O)C(O)C2O)c(=O)n1 (single isomer, unassigned) | – | – | – | – | – | inactive
4 | Nc1ncnc2c1ncn2[C@@H]1O[C@H](COP(=O)(O)OP(=O)(O)OP(=O)(O)OP(=O)(O)OC[C@@H]2O[C@H](n3cnc4c(N)ncnc43)[C@@H](O)[C@H]2O)[C@H]2OC(Cc3ccccc3)O[C@H]21 (some centres undefined) | inactive | – | 0.052 µM | – | inactive | –
5 | CNc1ccccc1C(=O)O[C@H]1[C@@H](O)[C@H](COP(=O)(O)OP(=O)(O)OP(=O)(O)OP(=O)(O)OC[C@H]2O[C@@H](n3ccc(=O)[nH]c3=O)[C@H](O)[C@@H]2O)O[C@@H]1n1ccc(=O)[nH]c1=O | inactive | – | 0.13 µM | 46% | > 5% | –
6 | O=C(Nc1ccccc1)Nc1ncnc2c1ncn2[C@@H]1O[C@H](COP(=O)(O)OP(=O)(O)OP(=O)(O)OP(=O)(O)OC[C@@H]2O[C@H](n3cnc4c(NC(=O)Nc5ccccc5)ncnc43)[C@H]3O[C@@H](Cc4ccccc4)O[C@H]32)[C@H]2O[C@@H](Cc3ccccc3)O[C@H]21 | inactive | inactive | – | – | – | –
7 | CCCCCCCC1O[C@@H]2[C@H](O1)[C@@H](COP(=O)(O)OP(=O)(O)OP(=O)(O)OP(=O)(O)OC[C@@H]1O[C@H](n3ccc(=O)[nH]c3=O)[C@@H](O)[C@H]1O)O[C@H]2n1ccc(=O)[nH]c1=O (some centres undefined) | inactive | – | 0.147 µM | – | > 5% | –
8 | O=C(Nc1ccc(F)cc1)Nc1ccn([C@@H]2O[C@H](COP(=O)(O)OP(=O)(O)OP(=O)(O)OP(=O)(O)OC[C@@H]3O[C@H](n4ccc(=O)[nH]c4=O)[C@@H](O)[C@H]3O)[C@@H](O)[C@H]2O)c(=O)n1 | > 5% | – | 2.42 µM | – | – | inactive
9 | Nc1ncnc2c1ncn2[C@@H]1O[C@H](COP(=O)(O)OP(=O)(O)OP(=O)(O)OP(=O)(O)OC[C@@H]2O[C@H](n3cnc4c(N)ncnc43)[C@H]3OC(Cc4ccccc4)O[C@H]32)[C@H]2OC(Cc3ccccc3)O[C@H]21 (some centres undefined) | inactive | > 5% | – | – | inactive | –
10 | O=c1ccn([C@@H]2O[C@H](COP(=O)(O)OP(=O)(O)OP(=O)(O)OP(=O)(O)OC[C@@H]3O[C@H](n4ccc(=O)[nH]c4=O)[C@H]4OC(/C=C/c5ccccc5)O[C@H]43)[C@H]3OC(/C=C/c4ccccc4)O[C@H]32)c(=O)[nH]1 (stereo in doubt; 25) | inactive | inactive | – | – | > 5% | –
11 | O=C(Nc1ccccc1)Nc1ncnc2c1ncn2[C@@H]1O[C@H](COP(=O)(O)OP(=O)(O)O)[C@H]2O[C@@H](Cc3ccccc3)O[C@H]21 | > 5% | – | 13.9 µM | – | > 5% | –
12 | O=C(Nc1ccc(F)cc1)Nc1ccn([C@@H]2O[C@H](COP(=O)(O)O)[C@H]3O[C@@H](Cc4ccccc4)O[C@H]32)c(=O)n1 | inactive | inactive | – | – | inactive | –
13 | CCCCCCCC1O[C@@H]2[C@H](O1)[C@@H](COP(=O)(O)OP(=O)(O)OP(=O)(O)OP(=O)(O)OC[C@@H]1O[C@H](n3ccc(=O)[nH]c3=O)[C@H]3OC(CCCCCCC)O[C@H]31)O[C@H]2n1ccc(=O)[nH]c1=O (some centres undefined) | inactive | – | – | – | inactive | –
14 | O=c1ccn([C@@H]2O[C@H](COP(=O)(O)OP(=O)(O)OP(=O)(O)OP(=O)(O)OC[C@@H]3O[C@H](n4ccc(=O)[nH]c4=O)[C@H]4OC(c5ccccc5)O[C@H]43)[C@H]3OC(c4ccccc4)O[C@H]32)c(=O)[nH]1 (some centres undefined) | inactive | – | 3.07 µM | – | inactive | –
15 | Nc1ccn([C@@H]2O[C@H](COP(=O)(O)OP(=O)(O)OP(=O)(O)OP(=O)(O)OC[C@@H]3O[C@H](n4ccc(=O)[nH]c4=O)[C@H]4OC(Cc5ccccc5)O[C@H]43)[C@@H](O)[C@H]2O)c(=O)n1 (some centres undefined) | inactive | inactive | – | 46% | inactive | –
16 | O=c1ccn([C@@H]2O[C@H](COP(=O)(O)OP(=O)(O)OP(=O)(O)OP(=O)(O)OC[C@@H]3O[C@H](n4ccc(=O)[nH]c4=O)[C@@H](O)[C@H]3O)[C@H]3OC(C#Cc4ccccc4)O[C@H]32)c(=O)[nH]1 (stereo in doubt; 26) | inactive | – | 0.068 µM | – | – | –
17 | CCCC1O[C@@H]2[C@@H](O1)[C@@H](COP(=O)(O)OP(=O)(O)OP(=O)(O)OP(=O)(O)OC[C@@H]1O[C@H](n3ccc(=O)[nH]c3=O)[C@H]3OC(CCC)O[C@H]31)O[C@H]2n1ccc(=O)[nH]c1=O (some centres undefined) | inactive | > 5% | – | 60% | > 5% | –
18 | CNc1ccccc1C(=O)O[C@H]1[C@@H](O)[C@H](n2ccc(=O)[nH]c2=O)O[C@@H]1COP(=O)(O)OP(=O)(O)OP(=O)(O)OP(=O)(O)OC[C@@H]1O[C@H](n2ccc(=O)[nH]c2=O)[C@@H](OC(=O)c2ccccc2NC)[C@H]1O | inactive | – | 5.47 µM | – | > 5% | –
19 | O=c1ccn([C@@H]2O[C@H](COP(=O)(O)OP(=O)(O)OP(=O)(O)OP(=O)(O)OC[C@@H]3O[C@H](n4ccc(=O)[nH]c4=O)[C@@H](O)[C@H]3O)[C@@H]3OC(c4ccccc4)O[C@H]32)c(=O)[nH]1 (some centres undefined) | inactive | – | 0.192 µM | – | > 5% | –
20 | O=c1ccn([C@@H]2O[C@H](COP(=O)(O)OP(=O)(O)OP(=O)(O)OP(=O)(O)OC[C@@H]3O[C@H](n4ccc(=O)[nH]c4=O)[C@@H](O)[C@H]3O)[C@H]3OC(/C=C/c4ccccc4)O[C@H]32)c(=O)[nH]1 (stereo in doubt; 24) | inactive | – | 0.155 µM | – | – | –
21 | O=c1ccn([C@@H]2O[C@H](COP(=O)(O)OP(=O)(O)OP(=O)(O)OP(=O)(O)OC[C@@H]3O[C@H](n4ccc(=O)[nH]c4=O)[C@@H](O)[C@H]3O)[C@@H]3OC(Cc4ccccc4)O[C@H]32)c(=O)[nH]1 (some centres undefined) | inactive | – | 0.094 µM | – | > 5% | –
22 | O=C(Nc1ccc(F)cc1)Nc1ccn([C@@H]2O[C@H](COP(=O)(O)OP(=O)(O)OP(=O)(O)OP(=O)(O)OC[C@@H]3O[C@H](n4ccc(=O)[nH]c4=O)[C@H]4O[C@@H](Cc5ccccc5)O[C@H]43)[C@@H](O)[C@H]2O)c(=O)n1 | inactive | inactive | – | – | – | –
23 | Nc1ccn([C@@H]2O[C@H](COP(=O)(O)O)[C@H]3O[C@@H](Cc4ccccc4)O[C@H]32)c(=O)n1 | inactive | inactive | – | – | inactive | inactive
24 | Nc1ncnc2c1ncn2[C@@H]1O[C@H](COP(=O)(O)OP(=O)(O)OP(=O)(O)O)[C@@H](O)[C@H]1O | – | – | – | 63% | – | –
25 | Nc1ccn([C@@H]2O[C@H](COP(=O)(O)OP(=O)(O)OP(=O)(O)OP(=O)(O)OC[C@@H]3O[C@H](n4ccc(=O)[nH]c4=O)[C@H]4OC(Cc5ccccc5)O[C@H]43)[C@H]3OC(Cc4ccccc4)O[C@H]32)c(=O)n1 (some centres undefined) | inactive | inactive | – | – | inactive | –
26 | Nc1ccn([C@@H]2O[C@H](COP(=O)(O)OP(=O)(O)OP(=O)(O)OP(=O)(O)OC[C@@H]3O[C@H](n4ccc(=O)[nH]c4=O)[C@@H](O)[C@H]3O)[C@@H](O)[C@H]2O)c(=O)n1 | > 5% | – | 0.044 µM | – | > 5% | inactive
27 | O=c1ccn([C@@H]2O[C@H](COP(=O)(O)OP(=O)(O)OP(=O)(O)OC[C@@H]3O[C@H](n4ccc(=O)[nH]c4=O)[C@H]4OC(Cc5ccccc5)O[C@H]43)[C@H]3OC(Cc4ccccc4)O[C@H]32)c(=O)[nH]1 (some centres undefined) | inactive | inactive | – | – | inactive | –
28 | O=C(Nc1ccc(F)cc1)Nc1ccn([C@@H]2O[C@H](COP(=O)(O)OP(=O)(O)OP(=O)(O)OP(=O)(O)OC[C@@H]3O[C@H](n4ccc(=O)[nH]c4=O)[C@H]4O[C@@H](Cc5ccccc5)O[C@H]43)[C@H]3O[C@@H](Cc4ccccc4)O[C@H]32)c(=O)n1 | inactive | inactive | – | – | inactive | –
29 | O=C(O[C@@H]1[C@H](OC(=O)c2ccccc2)[C@@H](n2ccc(=O)[nH]c2=O)O[C@H]1COP(=O)(O)OP(=O)(O)OP(=O)(O)OP(=O)(O)OC[C@H]1O[C@@H](n2ccc(=O)[nH]c2=O)[C@H](OC(=O)c2ccccc2)[C@@H]1OC(=O)c1ccccc1)c1ccccc1 | inactive | inactive | – | 52% | inactive | –

From ChEMBL document CHEMBL1141591, “Lipophilic modifications to dinucleoside polyphosphates and nucleotides that confer antagonist properties at the platelet P2Y12 receptor” (J Med Chem, 2008)
